# Screens deposited in PubChem BioAssay by Broad Institute.
# Only a selection was taken, and hits are over-represented in it overall.
# Tcruzi prolif – T. cruzi intracellular proliferation inhibitors, primary screen, cell-based, beta-gal Tulahuen parasites, NIH3T3 host, luminescence. T. cruzi beta-gal in NIH3T3, GalScreen luminescence, 90 h. inhibition, % at 8.34 µM. 77,000 tested, 5.9% active;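 active = mean inhibition above about 93%, with at least 55% of replicates each passing it, limit read from the data, passing the limit was not always enough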
# IDH1 R132H inh – inhibitors of IDH1 R132H reductase, primary screen, biochemical, plate reader, single point; Isocitrate dehydrogenase [NADP] cytoplasmic (Homo sapiens), O75874; diaphorase/resazurin fluorescence, 60 min; inhibition, % at 10 µM; 70,000 tested, 0.18% active; AID 624101, 2012; in the data active = inhibition above about 34%
# GASC1 inh – inhibitors of GASC-1 (KDM4C) histone demethylase, primary screen, biochemical, single concentration HTS | GST-KDM4C 2-372, H3K9me3 peptide, LANCE TR-FRET | inhibition, % at 12.5 µM | 96,000 tested, 0.15% active | AID 720574, 2013;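 active = mean replicate inhibition above about 25%, with at least 55% of replicates also reaching it, limit read from the data, passing the limit was not always enough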
# Target sequence (Q9H3R0 2-372 limits assumed): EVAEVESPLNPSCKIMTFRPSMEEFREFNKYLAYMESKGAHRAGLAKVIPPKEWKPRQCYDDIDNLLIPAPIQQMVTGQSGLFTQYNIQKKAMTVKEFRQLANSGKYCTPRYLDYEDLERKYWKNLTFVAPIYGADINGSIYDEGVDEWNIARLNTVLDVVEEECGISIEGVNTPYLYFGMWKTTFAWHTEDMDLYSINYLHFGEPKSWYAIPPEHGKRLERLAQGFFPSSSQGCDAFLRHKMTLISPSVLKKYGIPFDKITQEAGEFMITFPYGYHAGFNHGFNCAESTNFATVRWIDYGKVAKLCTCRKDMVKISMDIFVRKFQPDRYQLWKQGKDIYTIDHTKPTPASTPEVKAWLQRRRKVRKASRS
#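 Assay system: GST-GASC-1 enzyme fragment 2-372 | Amount: 10 nM enzyme | Medium: HEPES buffer, pH 7.5, plus ascorbate | Reagent: H3K9me3 peptide substrate, Fe(II), 2-oxoglutarate | Doses: Single-point compound screen | Incubation: 30 min demethylation and 1 h detection at room temperature | Measured by: LANCE TR-FRET, excitation 340 nm, emissions 618 and 671 nm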
# Hits are given with their value; – = inactive; · = no result shown.
SMILES,Tcruzi prolif,IDH1 R132H inh,GASC1 inh
Cc1ccc(S(=O)(=O)NCC[C@@H]2CC[C@H](NC(=O)CC3CC3)[C@@H](CO)O2)cc1,–,–,39
N#Cc1ccc(NC(=O)CSc2nnnn2-c2ccccc2)cc1,·,–,·
N#C[C@H]1[C@H](c2ccc(-c3ccccc3F)cc2)[C@H](CO)N1C(=O)Cc1ccccc1,–,·,–
O=C(c1ccc(F)cc1)N1CCCCN2[C@@H](CO)[C@H](c3ccc(C#CC4(O)CCCC4)cc3)[C@@H]2C1,–,·,–
Cc1noc(C)c1NC(=O)N(C)C[C@H]1Oc2ccc(N(C)C)cc2C(=O)N([C@H](C)CO)C[C@@H]1C,–,·,·
COc1ccc(NC(=O)N(C)C[C@@H]2Oc3cc(-c4cccc(C(=O)N(C)C)c4)ccc3S(=O)(=O)N([C@@H](C)CO)C[C@@H]2C)cc1,·,–,–
O=C(Cc1ccncc1)NCC[C@H]1CC[C@H](NC(=O)C2CCCC2)[C@H](CO)O1,·,71,58
CCCCC[C@H](O)CC(=O)CCc1ccc(O)c(OC)c1,·,–,·
C[C@@H]1CCCCO[C@H](CN(C)C(=O)c2ccccc2)[C@H](C)CN([C@H](C)CO)C(=O)c2cc(NS(=O)(=O)c3ccc(Cl)cc3)ccc2O1,–,–,–
C[C@H](CO)N1C[C@H](C)[C@@H](CN(C)Cc2ccncc2)Oc2cc(C3=CCCC3)ccc2S1(=O)=O,–,48,–
O=C(C[C@H]1CC[C@H]2[C@@H](COC[C@H](O)CN2C(=O)Nc2ccc(F)cc2)O1)NCCc1ccncc1,–,·,–
Cc1cc2ncn(CC(O)COc3ccccc3Cl)c2cc1C (stereo unspecified),·,–,·
Cc1ccc(N(C(C)C(=O)Nc2cccc([N+](=O)[O-])c2)S(C)(=O)=O)cc1C (stereo unspecified),·,–,·
COc1ccc(NC(=O)N(C)C[C@@H]2Oc3ccc(NC(=O)Nc4ccccc4)cc3CC(=O)N([C@@H](C)CO)C[C@H]2C)cc1,–,59,–
C[C@@H]1CN([C@H](C)CO)S(=O)(=O)c2ccc(Br)cc2O[C@H]1CN(C)Cc1ccncc1,–,42,–
CSc1cccc(NC(=O)CSc2nnc(-c3cccc(C)c3)n2-c2ccccc2)c1,·,–,·
O=C(CSc1nc2ccccc2o1)N1N=CCC1c1ccccc1 (stereo unspecified),·,–,·
C[C@@H](O)C#Cc1ccc([C@@H]2[C@H]3CN(S(=O)(=O)Cc4ccccc4)CCCCN3[C@H]2CO)cc1,–,·,–
COC(=O)CCCCCCC(=O)N/N=C/c1cc(O)ccc1O,·,53,·
C[C@H](CO)N1C[C@H](C)[C@H](CN(C)Cc2cccc(C(=O)O)c2)Oc2cc(C3=CCCC3)ccc2S1(=O)=O,–,–,–
CCc1csc(N2[C@H](C#N)[C@@H](c3ccc(-c4ccc(F)cc4)cc3)[C@@H]2CO)n1,–,·,–
C[C@H](CO)N1C[C@H](C)[C@@H](CN(C)C)Oc2cc(C#Cc3cccc(F)c3)ccc2S1(=O)=O,–,–,–
C[C@H]1CN([C@@H](C)CO)S(=O)(=O)c2ccc(-c3ccccc3)cc2O[C@@H]1CN(C)Cc1cccnc1,116,·,–
CC1=CC(=O)OC1(O)CCC(C)CC(=O)O (stereo unspecified),·,–,·
C[C@H](CO)N1C[C@H](C)[C@@H](CN(C)S(=O)(=O)c2ccc(Cl)cc2)OCCCC[C@H](C)Oc2ccc(NS(=O)(=O)c3ccc(Cl)cc3)cc2C1=O,–,·,–
SMILES,Tcruzi prolif,IDH1 R132H inh,GASC1 inh
Cc1cccc(CN(C)C[C@@H]2Oc3ncc(-c4cccc(C(F)(F)F)c4)cc3C(=O)N([C@H](C)CO)C[C@@H]2C)c1,–,–,–
C[C@@H]1CN([C@@H](C)CO)C(=O)Cc2cc(NC(=O)C3CCCCC3)ccc2O[C@H]1CN(C)Cc1ccncc1,–,46,–
CCn1c(SCC(=O)Nc2ccccc2C(F)(F)F)nnc1-c1cccc([N+](=O)[O-])c1,·,–,·
CC(C)c1cn(CC[C@@H]2CC[C@H](N)[C@@H](CO)O2)nn1,–,–,38
COC(CCc1ccc(O)c(O)c1)CC(=O)CCc1ccc(O)c(O)c1 (stereo unspecified),·,52,·
O=C(c1ccc(F)cc1)N1CCCCN2[C@H](CO)[C@@H](c3ccc(-c4ccccc4)cc3)[C@H]2C1,–,·,–
Cc1cc(O)cc(Oc2cc(C)cc(O)c2O)c1,·,56,·
CCC(C)[C@@H](CO[C@@H](Cc1ccccc1)C(=O)N[C@@H](CCS(C)(=O)=O)C(=O)OC(C)C)NC[C@@H](N)CS (stereo partly specified),·,60,·
C[C@H]1CN([C@@H](C)CO)S(=O)(=O)c2ccc(C#CCN(C)C)cc2O[C@@H]1CN(C)Cc1ccncc1,97,–,–
Cc1ccccc1S(=O)(=O)N[C@H]1CC[C@@H](CCn2cc(-c3ccccc3)nn2)O[C@H]1CO,–,–,–
C[C@@H]1CCCCO[C@@H](CN(C)S(=O)(=O)c2cccs2)[C@H](C)CN([C@@H](C)CO)C(=O)c2cc(NC(=O)NC3CCCCC3)ccc2O1,–,–,–
O=C(CNC(=O)c1ccco1)Nc1cccc(C(F)(F)F)c1,·,–,·
COc1ccc(CN(C)C[C@H]2Oc3ccc(NC(=O)Nc4cccc5ccccc45)cc3C(=O)N([C@@H](C)CO)C[C@H]2C)cc1,–,–,–
C[C@H](CO)N1C[C@H](C)[C@@H](CN(C)C(=O)c2cccc(F)c2)Oc2cc(C#CC3CC3)ccc2S1(=O)=O,·,·,–
O=C1CC(c2ccccc2F)C2=C(CC(c3ccc(F)cc3)CC2=O)N1 (stereo unspecified),·,–,·
CO[C@@H]1CN(C)C(=O)c2ccc(NC(=O)C3CC3)cc2OC[C@H](C)N(C(=O)C2CCCCC2)C[C@H]1C,–,–,–
C[C@H]1CN([C@@H](C)CO)S(=O)(=O)c2ccc(C#Cc3cccc(F)c3)cc2O[C@@H]1CN(C)C,–,71,55
C[C@@H]1CN([C@@H](C)CO)S(=O)(=O)c2ccc(C3=CCCCC3)cc2O[C@H]1CN(C)C(=O)Cc1ccncc1,–,58,–
Cn1c(SCC(=O)Nc2ccc(Cl)cc2)nnc1-c1ccc(Cl)c(Cl)c1,·,–,·
N#C[C@H]1[C@@H](c2ccc(C#CCC3CCCC3)cc2)[C@H](CO)N1C(=O)c1ccccn1,101,·,–
C/C=C/c1cnc2c(c1)C(=O)N([C@@H](C)CO)C[C@@H](C)[C@@H](CN(C)C(=O)Nc1ccccc1F)O2,–,–,–
CNC[C@H]1OCCCC[C@H](C)Oc2ccc(NC(=O)Cc3ccccc3)cc2C(=O)N([C@H](C)CO)C[C@@H]1C,–,·,–
O=C(NCC[C@H]1CC[C@H](NC(=O)c2cccnc2)[C@H](CO)O1)Nc1ccc(F)cc1,–,94,65
CC(=O)N(C)C[C@H]1Oc2ncc(-c3ccc(C#N)cc3)cc2C(=O)N([C@H](C)CO)C[C@@H]1C,–,–,32
CN(C)c1ccc(/C=N/NC(=O)CCCCCCC(=O)Nc2ccccc2O)cc1,·,–,·
Cc1ccc(N=C2NC(=O)CC(C(=O)Nc3ccc(Cl)cc3)S2)cc1C (stereo unspecified),·,–,·
COc1ccc(C(=O)Nc2ccc(C(=O)NCc3ccco3)cc2)cc1,·,–,·
CCCNC(=O)C[C@H]1C[C@@H]2c3cc(N(C)C)ccc3O[C@@H]2[C@@H](CO)O1,–,–,31
